Reference: ChEMBL document CHEMBL1151851, “Antioxidant Lignans from the Fruits of Broussonetia papyrifera” (J Nat Prod, 2009)
Calls of active or inactive are those of the source. The calls are words filed in the database; no cut-off is given here.

Assays:
[1] = system: PC-12; assay: Antioxidant activity against H2O2-induced impairment in rat PC12 cells at 0.16 to 100 uM after 3 hrs by MTT assay; format: functional, cell-based
Summary of the method: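 PC12 cells in RPMI 1640 with 5% fetal calf serum, 10% horse serum, penicillin/streptomycin and 20 mM L-glutamine. Seeded at 1 × 10^6/mL, 24 h at 37 °C, 5% CO2. Then exposed to H2O2 (200 µM final) together with compound (0.16–100 µM final) for 3 h. PBS rinse, MTT 0.4 mg/mL for 4 h at 37 °C, DMSO solubilization, OD 570 nm. Viability %, n = 6, mean ± SD.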

[2] = system: Radical scavenging activity; assay: Antioxidant activity assessed as DPPH radical scavenging activity after 30 mins by spectrophotometry; format: functional

Compound	IC50 [2] [µM]	Activity [1]
COc1cc(CCCO)cc2c1O[C@H](c1ccc(O)cc1)[C@H]2CO	–	Active
COc1cc([C@H](O)[C@@H](CO)Oc2ccc(/C=C/CO)cc2OC)ccc1O (relative stereo)	60.9	Active
COc1cc(C(=O)CCO)cc2c1O[C@H](c1ccc(O)cc1)[C@H]2CO (relative stereo)	–	Active
COc1cc(C(=O)[C@@H]2CO[C@H](c3ccc(O)cc3)[C@H]2CO)ccc1O[C@H](CO)[C@@H](O)c1ccc(O)cc1 (relative stereo)	–	Active
COc1cc([C@H]2OC[C@H]3[C@@H]2CO[C@@H]3c2ccc(O)cc2)cc2c1O[C@H](c1ccc(O)cc1)[C@H]2CO (relative stereo)	–	Active
COc1cc(CCCO)ccc1O[C@H](CO)[C@@H](O)c1ccc(O)cc1 (relative stereo) [CHUSHIZISINS D]	274	–

Second part, led by results:

IC50 [2] [µM]	Compound	Activity [1]
281	COC(c1ccc(O)cc1)[C@H]1CO[C@@H](c2ccc(O)cc2)[C@@H]1CO (relative stereo) [CHUSHIZISIN G]	–
237	COc1cc(/C=C/CO)ccc1O[C@H](CO)[C@H](O)c1ccc(O)cc1 (relative stereo) [CHUSHIZISINS A]	Active
156	COc1cc(/C=C/CO)ccc1O[C@H](CO)[C@@H](O)c1ccc(O)cc1 (relative stereo) [CHUSHIZISINS B]	–
